Results published in ChEMBL document CHEMBL1152831, “Synthesis and pharmacological screening of derivatives of isoxazolo[4,5-d]pyrimidine” (2008).

Tests used:
Assay type in all cases: functional
LOX IMVI = test: Antitumor activity against human LOXIMVI cells
CCRF-CEM = test: Antitumor activity against human CCRF-CEM cells
MOLT-4 = test: Antitumor activity against human MOLT4 cells
CAKI-1 = test: Antitumor activity against human Caki1 cells
SK-MEL-2 = test: Antitumor activity against human SK-MEL-2 cells
HCC 2998 = test: Antitumor activity against human HCC2998 cells
K562 = test: Antitumor activity against human K562 cells
NCI-H522 = test: Antitumor activity against human NCI-H522 cells
U-251 = test: Antitumor activity against human U251 cells
SF-539 = test: Antitumor activity against human SF539 cells
HCT-15 = test: Antitumor activity against human HCT15 cells
HOP-92 = test: Antitumor activity against human HOP92 cells
Splenocyte [1] = test: Effect on cancavalin-A-induced proliferation in mouse splenocytes at 0.1 ug/ml assessed as proliferation rate by MTT assay
Method in brief: (§1)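 Splenocytes from CBA mice were pressed through a screen into Hank's medium. Erythrocytes were lysed with 0.83% NH4Cl, cells washed twice and passed through cotton wool to remove dead cells. They were resuspended in RPMI 1640 with 10% FCS, L-glutamine, pyruvate and antibiotics. 2×10⁵ cells per well, Con A at 2.5 final, compounds across 0.1–10. After 3 days, MTT read as OD 550/630 nm. Mean of quadruplicate wells ±SE, Student's t-test.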

Mus musculus [2] = test: Effect on humoral immune response in sheep red blood cells-immunized CBA mouse spleen assessed as number of antibody forming unit per 10^6 viable cells at 10 ug, ip by local hemolysis assay
Method in brief: (§2)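 Male and female CBA mice, 12 weeks old, immunized i.p. with 0.2 mL of 5% SRBC in 0.9% NaCl. Compounds (DMSO stock diluted in saline) were given i.p. 2 h later; controls received saline or diluted DMSO. Spleens were taken on day 4 and antibody-forming cells counted by local hemolysis assay per 10⁶ viable splenocytes. Mean of 5 mice per group ±SE, t-test.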

Mus musculus [3] = test: Effect on delayed type hypersensitivity in sheep red blood cells-immunized CBA mouse assessed as foot-pad edema at 100 ug, ip
Method in brief: (§3)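 Male and female CBA mice, 12 weeks old, sensitized i.v. with 10⁵ SRBCs in 0.2 mL. Compounds were dissolved in DMSO, then diluted in 0.9% NaCl, and given i.p. 2 h later. Controls received saline or diluted DMSO. On day 4, 10⁸ SRBCs in 0.05 mL were injected into the hind footpads. Footpad edema was measured by callipers 24 h later, minus the naive-mouse background. Mean ±SE, t-test.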

Mus musculus [4] = test: Effect on humoral immune response in sheep red blood cells-immunized CBA mouse spleen assessed as number of antibody forming unit per 10^6 viable cells at 100 ug, ip by local hemolysis assay; method in brief: as §2
Mus musculus [5] = test: Effect on delayed type hypersensitivity in sheep red blood cells-immunized CBA mouse assessed as foot-pad edema at 10 ug, ip; method in brief: as §3
Splenocyte [6] = test: Effect on cancavalin-A-induced proliferation in mouse splenocytes at 10 ug/ml assessed as proliferation rate by MTT assay; method in brief: as §1
Splenocyte [7] = test: Effect on cancavalin-A-induced proliferation in mouse splenocytes at 1 ug/ml assessed as proliferation rate by MTT assay; method in brief: as §1
[8] = read-out: Log10GI50 (converted)
[9] = read-out: Log10LC50 (converted)

Q: How did the GI50 (LOX IMVI; [8]) turn out when `Nc1c(-c2nnco2)noc1C(=O)c1ccccc1` was run?
A: 28.8 µM

Q: And the CC50 (LOX IMVI; [9])?
A: > 100 µM

Q: And the TGI (LOX IMVI; read-out: Log10TGI (converted))?
A: > 100 µM

Q: And the GI50 (CCRF-CEM; [8])?
A: 18.2 µM

Q: And the CC50 (CCRF-CEM; [9])?
A: > 100 µM

Q: And the TGI (CCRF-CEM; read-out: Log10TGI (converted))?
A: > 100 µM

Q: What about the GI50 (MOLT-4; [8]) of the same molecule?
A: 56.2 µM

Q: And the CC50 (MOLT-4; [9])?
A: > 100 µM

Q: What about the TGI (MOLT-4; read-out: Log10TGI (converted)) of the same molecule?
A: > 100 µM

Q: What about the GI50 (CAKI-1; [8]) of the same molecule?
A: 21.9 µM

Q: What about the CC50 (CAKI-1; [9]) of the same molecule?
A: > 100 µM

Q: What about the TGI (CAKI-1; read-out: Log10TGI (converted)) of the same molecule?
A: > 100 µM

Q: And the GI50 (SK-MEL-2; [8])?
A: 33.1 µM

Q: And the CC50 (SK-MEL-2; [9])?
A: > 100 µM

Q: And the TGI (SK-MEL-2; read-out: Log10TGI (converted))?
A: > 100 µM

Q: And the GI50 (HCC 2998; [8])?
A: 26.9 µM

Q: What about the CC50 (HCC 2998; [9]) of the same molecule?
A: > 100 µM

Q: And the TGI (HCC 2998; read-out: Log10TGI (converted))?
A: 95.5 µM

Q: What about the GI50 (K562; [8]) of the same molecule?
A: 57.5 µM

Q: What about the CC50 (K562; [9]) of the same molecule?
A: > 100 µM

Q: And the TGI (K562; read-out: Log10TGI (converted))?
A: > 100 µM

Q: And the GI50 (NCI-H522; [8])?
A: 33.9 µM

Q: And the CC50 (NCI-H522; [9])?
A: > 100 µM

Q: And the TGI (NCI-H522; read-out: Log10TGI (converted))?
A: > 100 µM

Q: What about the GI50 (U-251; [8]) of the same molecule?
A: 16.2 µM

Q: And the CC50 (U-251; [9])?
A: > 100 µM

Q: What about the TGI (U-251; read-out: Log10TGI (converted)) of the same molecule?
A: 69.2 µM

Q: What about the GI50 (SF-539; [8]) of the same molecule?
A: 2.75 µM

Q: And the CC50 (SF-539; [9])?
A: 64.6 µM

Q: And the TGI (SF-539; read-out: Log10TGI (converted))?
A: 22.4 µM

Q: And the GI50 (HCT-15; [8])?
A: 29.5 µM

Q: What about the CC50 (HCT-15; [9]) of the same molecule?
A: > 100 µM

Q: What about the TGI (HCT-15; read-out: Log10TGI (converted)) of the same molecule?
A: > 100 µM

Q: What about the GI50 (HOP-92; [8]) of the same molecule?
A: 30.9 µM

Q: And the CC50 (HOP-92; [9])?
A: > 100 µM

Q: And the TGI (HOP-92; read-out: Log10TGI (converted))?
A: 97.7 µM

Q: How did the OD (Splenocyte [1]) turn out when `Cc1nc(-c2ccccc2)c2onc(-c3nnc(C(=O)NCc4cccnc4)o3)c2n1` was run?
A: 0.483

Q: And the Activity (Mus musculus [2])?
A: 1660

Q: And the Activity (Mus musculus [3])?
A: 3.5

Q: And the Activity (Mus musculus [4])?
A: 545

Q: What about the Activity (Mus musculus [5]) of the same molecule?
A: 5.9

Q: What about the OD (Splenocyte [6]) of the same molecule?
A: 0.482

Q: What about the OD (Splenocyte [7]) of the same molecule?
A: 0.479

Q: How did the OD (Splenocyte [1]) turn out when `Nc1c(-c2nnc(C(=O)NCc3ccncc3)o2)noc1C(=O)c1ccccc1` was run?
A: 0.442

Q: And the Activity (Mus musculus [2])?
A: 1361

Q: What about the Activity (Mus musculus [3]) of the same molecule?
A: 4.9

Q: And the Activity (Mus musculus [4])?
A: 574

Q: And the Activity (Mus musculus [5])?
A: 7.9

Q: And the OD (Splenocyte [6])?
A: 0.371

Q: And the OD (Splenocyte [7])?
A: 0.401

Q: How did the OD (Splenocyte [1]) turn out when `C/C=C/C[C@@H](C)[C@@H](O)[C@H]1C(=O)N[C@@H](CC)C(=O)N(C)CC(=O)N(C)[C@@H](CC(C)C)C(=O)N[C@@H](C(C)C)C(=O)N(C)[C@@H](CC(C)C)C(=O)N[C@@H](C)C(=O)N[C@H](C)C(=O)N(C)[C@@H](CC(C)C)C(=O)N(C)[C@@H](CC(C)C)C(=O)N(C)[C@@H](C(C)C)C(=O)N1C` [CYCLOSPORINE] was run?
A: 0.07

Q: And the Activity (Mus musculus [2])?
A: 1617

Q: What about the Activity (Mus musculus [4]) of the same molecule?
A: 953

Q: What about the Activity (Mus musculus [5]) of the same molecule?
A: 6.1

Q: And the OD (Splenocyte [6])?
A: 0.001

Q: And the OD (Splenocyte [7])?
A: 0.046
